Screening results (PubChem)
In the library only some 1.3% were active in any assay of this set; here they are far more common.
FN deposition inh: inhibitors of fibronectin matrix deposition, primary screen, AH1F cells, Alexa488-fibronectin fluorescence, plate reader; AH1F fibroblasts, overnight; inhibition, % at 12.6 µM; 350,000 compounds, 0.086% hits;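 active = mean inhibition across replicates of 30% or more, regardless of how many single replicates reach that level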;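 note: positive control wells lacked labelled fibronectin entirely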
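test system = AH1F fibroblasts assembling fluorescent fibronectin matrix | quantity = 10000 AH1F cells per well | buffer or medium = DMEM plus 2% serum, read in PBS | doses = single dose, pinned | incubation = 1 h cell attachment, overnight exposure to compound and label | detection = fluorescence at 485 nm excitation, 525 nm emission | read-out basis = inhibition from reduced deposited-fibronectin fluorescence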
RAD52 inh: RAD52 DNA annealing inhibitors, primary screen, biochemical, FRET, single point, set 2. recombinant RAD52 DNA annealing, FRET fluorescence. inhibition, % at 18.7 µM. DNA repair protein RAD52 homolog (Homo sapiens), P43351. AID 651710, 2012. 360,000 compounds, 0.46% hits;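 active = every replicate showing at least 50% inhibition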
RAD54 branch: inhibitors of human RAD54 branch migration, primary screen, biochemical, fluorescence, single point; DNA repair and recombination protein RAD54-like (Homo sapiens), Q92698; RAD54 Holliday junction branch migration, FAM/BHQ fluorescence; inhibition, % at 10.4 µM; 360,000 compounds, 0.14% hits; AID 602329, 2012;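 active = mean normalized replicate activity at least 40 and at least half of replicates scoring 40 or more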;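 note: 0% = median of neutral control wells and 100% = median of positive control wells; inhibitors cause a drop in the FAM fluorescence signal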
PAX8 reporter: inhibitors of PAX8-driven TPO luciferase reporter, primary screen, RMG-I cells, single concentration; AID 652154, 2013; 360,000 compounds, 1.2% hits; SteadyGlo, 24 h; inhibition, % at 12.6 µM;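 active = mean replicate inhibition at least 60% with every replicate also reaching 60%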;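 note: luciferase light reporting Pax8 driven TPO promoter activity; plate controls were median of neutral control wells for no effect and mitoxantrone controls for full effect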
An asterisk follows results filed as active; nt = no result given; ! = not confirmed by another sample.

SMILES	FN deposition inh	RAD52 inh	RAD54 branch	PAX8 reporter
COc1cccc(-c2cnc3c(NC=O)cc(-c4cccc(NC(C)=O)c4)cn23)c1	27	-44	-12	12
CN1CCCCN2[C@@H](CO)[C@H](c3ccc(C#Cc4ccccc4F)cc3)[C@@H]2C1	nt	47	1	-14
CCCCNC(=O)Nc1nc2ccc(CC)cc2s1	34*	3	nt	-108
O=C(Nc1cccc(F)c1)N1C[C@@H]2N[C@H](C1)C2c1ccc(-c2ccncc2)cc1 (some centres undefined)	16	6	nt	-10
C[C@H](CO)N1C[C@H](C)[C@@H](CN(C)Cc2ccccc2)Oc2cc(C#C[C@@H](C)O)ccc2S1(=O)=O	-8	-2	1	nt
O=C(CCn1cnnn1)N1CCCC(Nc2ccc(F)cc2)C1 (centres undefined)	-12	2	6	-4
Cc1cccc(N=Nc2ccc(O)c3ncccc23)c1	4	nt	nt	52
COCCNC(=O)c1cc2c(c(-c3cccc(-c4cccc(F)c4)c3)n1)[C@H](CCO)N(S(=O)C(C)(C)C)C2 (some centres undefined)	10	-19	5	62*
CC(=O)Nc1cccc(-c2cc(NC=O)c3ncc(-c4cccc(C(C)=O)c4)n3c2)c1	3	-19	5	81*
Cc1c(C(=O)N2CCc3ccccc3C2)oc2ccc(S(=O)(=O)N3CC(C)CC(C)C3)cc12 (centres undefined)	-6	7	nt	1
CC(C)(C)c1ccc(C(=O)N2CCC2(C)C(=O)NCCC#N)cc1 (centres undefined)	7	-4	3	-4
Cc1ccc(C(=O)Nc2nc(-c3ccccn3)cs2)cc1S(=O)(=O)N1CCOCC1	24	-15	-5	82*
COC1=CC(=O)c2c(ccc3ncnc(N)c23)C1=O	31*	1	nt	104*
O=C(NC1(C(=O)O)CCCC1)C(Cl)Cl	0	5	-2	0
C[C@@H]1CCCCO[C@@H](CN(C)Cc2ccc(C(F)(F)F)cc2)[C@H](C)CN([C@@H](C)CO)C(=O)c2cc(N(C)C)ccc2O1	nt	-9	-4	-3
Cc1ccc(NC(=O)c2cc(S(=O)(=O)NCCC3=CCCCC3)ccc2F)cc1	4	-5	-7	64*
CCCN(C)C[C@H]1OCCCC[C@@H](C)Oc2ccc(NC(=O)Nc3ccc(C(F)(F)F)cc3)cc2C(=O)N([C@H](C)CO)C[C@H]1C	nt	-3	4	82*
Cc1ccc(S(=O)(=O)N2[C@@H]3CNC[C@H]2C3c2ccc(-c3cccc(C#N)c3)cc2)cc1 (some centres undefined)	-1	53*!	nt	-4
Cc1ccc(NC(=S)Nc2ccc(C(C)C)cc2)cc1S(=O)(=O)N1CCCCCC1	6	-55	nt	35
COc1ccc(NC(=O)Nc2ccc3c(c2)C(=O)N([C@@H](C)CO)C[C@@H](C)[C@@H](CN(C)Cc2ccc4c(c2)OCO4)OCCCC[C@H](C)O3)cc1	nt	0	-3	-18
O=C(Nc1cccc(NC(=O)c2cccs2)c1)c1ccc([N+](=O)[O-])o1	7	-4	-24	101*
Nc1cccnc1S(=O)(=O)c1ccccc1	5	-12	-5	-3
COc1cccc(-c2c(-c3cc(OC)cc(OC)c3)n(C)c3ccc(-c4cnc(N5CCOCC5)nc4)cc23)c1	-2	-10	1	84*
C[C@@H]1CCCCO[C@H](CN(C)S(=O)(=O)c2ccc(F)cc2)[C@@H](C)CN([C@@H](C)CO)C(=O)c2cc(NC(=O)Nc3ccc(F)cc3)ccc2O1	-10	nt	-5	62*
COc1ccc(C(=O)N/N=C/c2ccc(OC(=O)c3cccs3)cc2)cc1	-6	-4	nt	101*
SMILES	FN deposition inh	RAD52 inh	RAD54 branch	PAX8 reporter
COc1nc(OC)nc(Oc2ccc(Cl)cc2[N+](=O)[O-])n1	-2	-6	nt	1
O=C(/C=C/c1ccc(Br)cc1)c1ccc(NC2=NCCCS2)cc1	5	51*	nt	5
COc1ccc2c3c([nH]c2c1)C(C)N(C(C)=O)CC3 (centres undefined)	9	2	0	7
COc1ccc(NC(=O)CCCNS(=O)(=O)c2cccs2)cc1	nt	nt	10	nt
CCNC(=O)C1(C)CCN(C(=O)c2ccccc2F)C1 (centres undefined)	4	-7	-5	96*
Cc1ccc(-n2[nH]c(=O)c(-c3ccccn3)c2C)cc1	12	-16	nt	75*
Cc1cc(C)cc(Nc2cnn(C34CC5CC(CC(CC(=O)O)(C5)C3)C4)c(=O)c2Cl)c1	nt	-2	0	nt
c1ccc2nc(-c3ccc(N4CCOCC4)cc3)ccc2c1	2	nt	4	nt
CCOc1cc(NC(=O)CCl)c(OCC)cc1NC(=O)CCl	15	-10	nt	76*
COc1ccc(NC(=O)N(C)C[C@H]2OCCCC[C@@H](C)Oc3ccc(NC(=O)Nc4ccc(C(F)(F)F)cc4)cc3C(=O)N([C@@H](C)CO)C[C@@H]2C)cc1	nt	26	10	77*
CSc1cccc(NC(=O)c2cc(S(=O)(=O)N3CCc4ccccc43)cn2C)c1	8	-6	2	54
COc1ccc2c3c(n(C)c2c1)[C@H](CO)NCC31CCN(CC2CC2)CC1	nt	63*	nt	nt
O=C(COc1ccccc1)N/N=C/c1cc2c(cc1[N+](=O)[O-])OCO2	5	nt	-3	nt
CC1CC2C3CCC4=CC(=O)CCC4(C)C3CCC2(C)C1(O)C(=O)CO (centres undefined)	-6	-14	11	0
C[C@H](CO)N1C[C@H](C)[C@@H](CN(C)Cc2ccc(C(F)(F)F)cc2)OCCCC[C@H](C)Oc2ccc(NC(=O)Nc3ccc(F)cc3)cc2C1=O	6	-24	1	88*
CCc1c(Cc2ccccc2)ncn1CCc1ccccc1OC	3	9	nt	78*
c1cnc2c(c1)ccc1cccnc12	5	-8	13	77*!
CC(=O)NCC(=O)N[C@@H](CC(=O)OCc1ccccc1)C(=O)OCc1ccccc1	4	-3	9	5
